Rows were chosen to be rich in hits. Some 3% of all compounds tested hit in one or more screens of this group.
HNF4A DNA FP: change in binding of human HNF4A to DNA, primary screen, biochemical, fluorescence polarization, FITC-DNA | Hepatocyte nuclear factor 4-alpha (Homo sapiens), P41235 | 1 h | activity change, % at 10 µM | 360,000 compounds, 0.3% hits; in the data active means activity change above about 30%, passing the limit was not always enough
Target sequence (P41235 whole entry, looked up): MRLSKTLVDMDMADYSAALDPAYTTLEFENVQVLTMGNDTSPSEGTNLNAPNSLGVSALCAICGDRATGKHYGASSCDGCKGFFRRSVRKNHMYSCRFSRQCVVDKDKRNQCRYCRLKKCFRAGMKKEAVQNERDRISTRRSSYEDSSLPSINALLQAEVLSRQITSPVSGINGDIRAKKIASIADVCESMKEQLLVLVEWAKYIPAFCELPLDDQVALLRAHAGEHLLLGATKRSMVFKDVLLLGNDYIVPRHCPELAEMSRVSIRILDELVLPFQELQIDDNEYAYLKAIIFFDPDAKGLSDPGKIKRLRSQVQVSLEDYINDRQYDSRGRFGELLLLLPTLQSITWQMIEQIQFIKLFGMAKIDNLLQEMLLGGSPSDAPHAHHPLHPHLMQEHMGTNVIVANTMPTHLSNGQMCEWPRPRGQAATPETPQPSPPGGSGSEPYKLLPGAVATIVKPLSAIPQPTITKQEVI
SENP1 FRET inh: human SENP1 catalytic domain inhibitors, primary screen, biochemical, FRET, uHTS; Sentrin-specific protease 1 (Homo sapiens), Q9P0U3; recombinant SENP1 catalytic domain, CyPet-SUMO1-YPet FRET cleavage; inhibition, % at 10 µM; 360,000 compounds, 0.21% hits; AID 624204, 2012;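 active means inhibition at least 30% at 10 µM, raw YFP signal under a set limit, fluorescence ratio 0.5 to 1.5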;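 further: 0% = enzyme with DMSO and 100% = no enzyme wells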
Target sequence (Q9P0U3 419-644 limits assumed): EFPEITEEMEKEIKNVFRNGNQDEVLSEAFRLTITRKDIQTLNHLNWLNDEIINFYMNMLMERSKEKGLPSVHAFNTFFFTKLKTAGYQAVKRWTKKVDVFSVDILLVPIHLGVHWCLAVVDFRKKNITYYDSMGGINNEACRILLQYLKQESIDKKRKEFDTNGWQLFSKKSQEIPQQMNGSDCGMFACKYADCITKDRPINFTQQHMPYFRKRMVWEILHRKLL
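Test system: human SENP1 catalytic domain; medium: Tris pH 8 buffer plus EDTA, NaCl, BME, BSA, NP40, catalase; incubation: 50 min reaction at room temperature; technique: FRET, CFP and YFP emission; controls: no-enzyme low control and enzyme-plus-DMSO high control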
Exocytosis inh: LAMP-1 surface exposure blockers, TALL-104 cells – cell-based, flow cytometry, MLPCN library, primary screen | TALL-104 LAMP-1 surface exposure; cells stimulated with thapsigargin and PMA | inhibition, % at 10 µM | 360,000 compounds, 0.66% hits | AID 651702, 2012;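 active means inhibition above about 55%, limit read from the data; inconclusive means no clear call, values can overlap the other calls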
Myeloid diff MLP: induction of myeloid progenitor differentiation, primary screen, cell-based, flow cytometry, MLPCN library | 360,000 compounds, 1% hits | ER-HoxA9 myeloid progenitors, lysozyme-GFP differentiation | AID 624256, 2012 | calls only at 10 µM;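 active means normalized GFP-positive differentiation at or above the plate's own cutoff, the solvent-only control mean plus 3 SD; inconclusive means no clear call, values can overlap the other calls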;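 further: cells exposed to compound for four days before flow analysis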
H9c2 protect: cardioprotection against H2O2-induced cell death, primary screen, uHTS, H9c2 cells, ATPLite luminescence. AID 588492, 2011. protection from H2O2 cell death, % at 20 µM. 360,000 compounds, 0.63% hits. H9c2 cardiomyocytes, H2O2 injury protection, 2 h;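 active means compounds giving at least 50% protection of heart cells from peroxide-induced death in the single-dose screen, raw or plate-pattern-corrected value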;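 further: 0% = DMSO wells with peroxide and 100% = DMSO wells without peroxide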
DSG3 Ab inh: inhibitors of pemphigus antibody binding to DSG3, primary screen, biochemical, bead-based, flow cytometry, scFv-GFP; binding (percent of control), % at 10 µM; 310,000 compounds, 0.48% hits; DSG3-coupled beads, scFv-anti-DSG3-GFP binding; stronger effect = lower value;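 active means binding more than 3 SD below its plate's average and above zero; inconclusive means below that plate limit but binding exactly zero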
* = called active by the depositor; i = inactive; ? = inconclusive; · = not tested or not shown; + = active, no number.

SMILES | HNF4A DNA FP | SENP1 FRET inh | Exocytosis inh | Myeloid diff MLP | H9c2 protect | DSG3 Ab inh
CC(=O)Nc1ccc(NC(=O)CN(c2ccc(C34CC5CC(CC(C5)C3)C4)cc2)S(C)(=O)=O)cc1 | -0.7 | 1.1 | 5.8 | i | -8.1 | 98.8
Cc1cccc(-n2cc(C(=O)O)c(=O)cc2C)c1 | 2.7 | 0.7 | -2.5 | i | 0.9 | 92.4
COCOCCn1cc(CN2CCS(=O)(=O)N(Cc3ccc(-c4ccc(Cl)nc4)cc3)C(CC(C)C)C2=O)nn1 (centres undefined) | 2.2 | 1.9 | -6.8 | i | 4.9 | ·
Cc1sc2nc(CSCC(=O)Nc3ccccc3C#N)[nH]c(=O)c2c1C | 13.9 | 2.9 | 2.2 | + | 46.7 | 72.3
CC(C)n1c(=O)c2ccccc2n1Cc1cn(Cc2cccnc2)nn1 | -3.9 | 0.9 | -1.7 | i | 2.6 | ·
O=c1[nH]c(/C=C/c2ccccc2Cl)nc2ccccc12 | 79.5* | -2.7 | -19.1 | ? | -9.0 | 93.1
COC(=O)CNc1nc(Cl)nc(Nc2ccc(Cl)cc2)n1 | -1.8 | 1.9 | 1.1 | i | -0.8 | 75.5*
O=C(Cn1nnc(-c2ccc(N3CCOCC3)cc2)n1)OC1CCCCC1 | 0.8 | 1.8 | -2.2 | i | 10.2 | 60.1*
CCOc1ccc(NC(=O)C(C)NC(=O)c2ccccc2Cl)cc1S(=O)(=O)N1CCCC1 (centres undefined) | -0.5 | 0.0 | -4.5 | i | -1.7 | ·
Cn1nc(C(=O)NNC(=O)C2CSC3(C)CCC(=O)N23)c2ccccc2c1=O (centres undefined) | 0.8 | -0.7 | -0.3 | i | 5.1 | 101.1
N#Cc1ccc(NC(=O)COC(=O)C2Cc3ccccc3CN2C(=O)c2ccccc2)cc1 (centres undefined) | 16.6 | 3.0 | -2.6 | + | 6.2 | 107.0
O=C(NCCc1ccc(Cl)cc1)C1CCN(S(=O)(=O)N2CCCC2)CC1 | -2.9 | 2.4 | 0.6 | i | 0.2 | 91.9
COc1ccc(NC(=O)N(C)C[C@H]2OCc3cnnn3CCCC(=O)N([C@@H](C)CO)C[C@H]2C)cc1 | 4.0 | 0.7 | -2.8 | i | 12.0 | ·
COc1ccccc1OCC(=O)N/N=C/c1cccc2cccnc12 | 7.4 | 2.2 | -0.5 | i | 65.1* | ·
O=c1c2ccccc2c(-c2cccc(C(F)(F)F)c2)nn1-c1ccccc1 | -0.1 | 0.0 | -4.6 | i | -4.3 | ·
CN1CCc2nc3ccccc3c(C(=O)OCC(=O)N(CCC#N)c3ccccc3)c2C1 | 5.9 | 5.9 | 14.3 | i | 58.3* | 118.0
Cc1cc(Cl)ccc1N(CC(=O)N=Nc1c(O)[nH]c2ccccc12)S(C)(=O)=O | 3.9 | 0.7 | -0.2 | i | 9.6 | 100.8
O=C(NN1CCCCC1)NN1CCCCC1 | 0.7 | -0.2 | 1.0 | i | 0.2 | ·
CCOC(=O)C1CCCN(S(=O)(=O)c2ccc3c(c2)N(C)C(=O)CC(=O)N3C)C1 (centres undefined) | -1.6 | -0.9 | 1.6 | + | -6.8 | 104.6
CCOC(=O)c1cnc2ccc(C(=O)OC)cc2c1NCCc1ccc(OC)c(OC)c1 | 0.0 | 1.6 | 0.3 | i | 53.1* | 129.0
CCN1C(=O)N(C)[C@@H](c2ccccc2)C(C(C)=O)=C1C | -0.2 | 3.5 | -2.2 | i | 3.5 | 106.9
CCNC(=O)NC(=O)C(C)OC(=O)[C@H](C)NS(=O)(=O)c1c(C)c(C)cc(C)c1C (some centres undefined) | -2.4 | 0.9 | -2.9 | i | 1.0 | 89.5
N#Cc1ccsc1NC(=O)CSc1ncnc2ccccc12 | -10.9 | -14.8 | 0.9 | + | 5.7 | ·
COc1ccc(NC(=O)CN2CCC(n3c(C)nc4cc(F)ccc43)CC2)c(OC)c1 | -2.6 | 1.9 | 0.7 | i | 11.1 | ·
CCC(C)C1/C=C\CC(NC(=O)OCC2c3ccccc3-c3ccccc32)CC(=O)N1Cc1ccccc1 (centres undefined) | -0.5 | -0.3 | -2.0 | i | -11.9 | 98.2
SMILES | HNF4A DNA FP | SENP1 FRET inh | Exocytosis inh | Myeloid diff MLP | H9c2 protect | DSG3 Ab inh
CC1(C)CC(=O)C2=C(C1)Nc1ccccc1NC2 | 1.5 | -34.6 | -1.3 | i | 7.3 | 113.9
CCC(C)(C)NC(=O)C(c1ccncc1)N(C(=O)Cn1nnc2ccccc21)c1cc2c(cc1C(C)=O)OCO2 (centres undefined) | -4.1 | 1.4 | -4.0 | i | -5.9 | 84.2*
Cc1cc(N/N=C/c2ccc(O)c(C)c2O)nc(-c2ccccc2O)n1 | -0.8 | -1.4 | 80.4* | i | 35.6 | 129.3
O=C(NCc1cccc(F)c1)c1cccc2c1C(=O)c1ccc(N3CCC(Cc4ccccc4)CC3)cc1S2(=O)=O | -79.8 | -28.8 | -3.7 | + | -0.6 | 129.9
CN(Cc1ccccc1)Cc1nc2c([nH]1)c(=O)n(C)c(=O)n2C | -1.4 | 1.8 | 1.5 | + | 3.9 | ?
O=C(Nc1nnc(-c2cccs2)o1)c1cccc(Oc2ccccc2)c1 | 2.8 | 4.5 | 0.6 | i | 53.2* | 95.5
O=C(C[C@H]1CC[C@H]2[C@@H](COC[C@@H](O)CN2S(=O)(=O)c2ccc(F)cc2)O1)N[C@@H]1CCN(Cc2ccccc2)C1 | 0.6 | -0.9 | -10.4 | i | · | ·
CC(=O)N1CCN(C(=O)c2cccc(S(=O)(=O)NCc3ccccc3)c2)CC1 | 0.0 | 3.2 | -2.7 | i | 1.2 | 96.3
Cc1ccc(NC(=O)CSc2nnc(NC(=O)c3ccco3)s2)cc1 | -2.8 | 0.8 | -2.6 | i | -11.4 | 5.9*
COc1ccc(Nc2ncnc3c2cnn3-c2cccc(C)c2)cc1OC | -4.2 | 3.9 | -5.1 | i | 0.8 | 34.2*
CC1(c2ccc(Cl)cc2)NC(=O)CS1 (centres undefined) | 0.5 | 0.4 | -1.3 | i | 2.2 | 87.7
CCOc1ccc(NC(=O)CN(C)Cc2ccc3c(c2)OCO3)cc1S(=O)(=O)N1CCCC1 | -3.5 | -1.0 | 2.4 | i | -5.8 | 103.0
COc1ccc2c(Cl)c(C(=O)N/N=C3\CCCC(=O)C3)sc2c1 | 164.7 | -35.3 | -1.1 | + | 7.5 | ·
Cc1ccc(S(=O)(=O)NC(=O)Nc2ccc(Cl)cn2)cc1 | 0.2 | 1.5 | -1.0 | i | 5.1 | 101.5
COc1cc(/C=C/c2nc3ccccc3c(=O)[nH]2)ccc1O | 6.3 | 5.0 | 0.0 | i | 28.3 | 108.3
COc1cc(NC(=O)c2cc3ccccc3cc2OC)ccc1NC(=O)c1cccs1 | 2.2 | -0.2 | 17.4 | i | 63.3* | 101.4
CC(Nc1ccc(F)cc1F)C(=O)NC(=O)NC1CCCCC1 (centres undefined) | 144.4* | -2.6 | 0.5 | i | -9.3 | 108.0
Cn1nc(-c2ccccn2)nc2c(=O)n(C)c(=O)nc1-2 | 152.6* | 32.6* | 31.4 | ? | -16.0 | 99.3

Compound activity deposited in PubChem BioAssay by several laboratories.
